Test results taken from ChEMBL document CHEMBL1122702, “Radiohalogen-labeled imaging agents. 3. Compounds for measurement of brain blood flow by emission tomography” (J Med Chem, 1984).

What was measured:
Assay type in all cases: ADME, organism-based
Rattus norvegicus [1] = species on record: Rattus norvegicus; experiment: The distribution of the 131 I-labeled compound at 30 min was evaluated in rat brain as Percent of injected dose per gram in the organ; settings: in vivo, 0.5 h
In short: (§1)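 Male Sprague-Dawley rats (200–300 g, free access to food and water), lightly ether-anesthetized and restrained, received a 0.2 mL saline tail-vein bolus of 10–20 μCi 131I-labeled compound. They were decapitated at the stated time, and organs were excised, weighed and gamma-counted. Percent injected dose was determined against a calibrated external standard made by serial dilution of the injectate. n = 1–4 rats.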

Rattus norvegicus [2] = species on record: Rattus norvegicus; experiment: The distribution of the 131 I-labeled compound at 30 min was evaluated in rat heart as Percent of injected dose in the total organ; settings: in vivo, 0.5 h; in short: as §1
Rattus norvegicus [3] = species on record: Rattus norvegicus; experiment: The distribution of the 131 I-labeled compound at 30 min was evaluated in rat heart as Percent of injected dose per gram in the organ; settings: in vivo, 0.5 h; in short: as §1
Rattus norvegicus [4] = species on record: Rattus norvegicus; experiment: The distribution of the 131 I-labeled compound at 30 min was evaluated in rat kidney as Percent of injected dose in the total organ; settings: in vivo, 0.5 h; in short: as §1
Rattus norvegicus [5] = species on record: Rattus norvegicus; experiment: The distribution of the 131 I-labeled compound at 30 min was evaluated in rat kidney as Percent of injected dose per gram in the organ; settings: in vivo, 0.5 h; in short: as §1
Rattus norvegicus [6] = species on record: Rattus norvegicus; experiment: The distribution of the 131 I-labeled compound at 30 min was evaluated in rat liver as Percent of injected dose in the total organ; settings: in vivo, 0.5 h; in short: as §1
Rattus norvegicus [7] = species on record: Rattus norvegicus; experiment: The distribution of the 131 I-labeled compound at 30 min was evaluated in rat liver as Percent of injected dose per gram in the organ; settings: in vivo, 0.5 h; in short: as §1
Rattus norvegicus [8] = species on record: Rattus norvegicus; experiment: The distribution of the 131 I-labeled compound at 30 min was evaluated in rat lung as Percent of injected dose per gram in the organ; settings: in vivo, 0.5 h; in short: as §1
Rattus norvegicus [9] = species on record: Rattus norvegicus; experiment: The distribution of the 131 I-labeled compound at 5 min was evaluated in rat brain as Percent of injected dose in the total organ; settings: in vivo; in short: as §1
Rattus norvegicus [10] = species on record: Rattus norvegicus; experiment: The distribution of the 131 I-labeled compound at 5 min was evaluated in rat brain as Percent of injected dose per gram in the organ; settings: in vivo; in short: as §1
Rattus norvegicus [11] = species on record: Rattus norvegicus; experiment: The distribution of the 131 I-labeled compound at 5 min was evaluated in rat heart as Percent of injected dose in the total organ; settings: in vivo; in short: as §1
Rattus norvegicus [12] = species on record: Rattus norvegicus; experiment: The distribution of the 131 I-labeled compound at 5 min was evaluated in rat heart as Percent of injected dose per gram in the organ; settings: in vivo; in short: as §1
Rattus norvegicus [13] = species on record: Rattus norvegicus; experiment: The distribution of the 131 I-labeled compound at 5 min was evaluated in rat kidney as Percent of injected dose in the total organ; settings: in vivo; in short: as §1
Rattus norvegicus [14] = species on record: Rattus norvegicus; experiment: The distribution of the 131 I-labeled compound at 5 min was evaluated in rat kidney as Percent of injected dose per gram in the organ; settings: in vivo; in short: as §1
Rattus norvegicus [15] = species on record: Rattus norvegicus; experiment: The distribution of the 131 I-labeled compound at 5 min was evaluated in rat liver as Percent of injected dose in the total organ; settings: in vivo; in short: as §1
Rattus norvegicus [16] = species on record: Rattus norvegicus; experiment: The distribution of the 131 I-labeled compound at 5 min was evaluated in rat liver as Percent of injected dose per gram in the organ; settings: in vivo; in short: as §1
Rattus norvegicus [17] = species on record: Rattus norvegicus; experiment: The distribution of the 131 I-labeled compound at 5 min was evaluated in rat lung as Percent of injected dose per gram in the organ; settings: in vivo; in short: as §1
Rattus norvegicus [18] = species on record: Rattus norvegicus; experiment: The distribution of the 131 I-labeled compound at 30 min was evaluated in rat blood as Percent of injected dose per gram in the organ; settings: in vivo, 0.5 h; in short: as §1
Rattus norvegicus [19] = species on record: Rattus norvegicus; experiment: Ratio of distribution of the [131I]-labeled compound at 30 min in rat brain over uptake in blood; settings: 0.5 h
In short: (§2)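 Male Sprague-Dawley rats (200–300 g, fed ad libitum), ether-anesthetized, got a tail-vein bolus of 0.2 mL saline containing 10–20 μCi 131I compound and were decapitated at the stated time. Organs were weighed and gamma-counted against a serially diluted external standard. Organ/blood ratio was calculated from % dose per gram of organ. Animal numbers per time point were 1–4.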

Rattus norvegicus [20] = species on record: Rattus norvegicus; experiment: Ratio of distribution of the [131I]-labeled compound at 30 min in rat heart over uptake in blood; settings: other tissue, 0.5 h; in short: as §2
Rattus norvegicus [21] = species on record: Rattus norvegicus; experiment: Ratio of distribution of the [131I]-labeled compound at 30 min in rat kidney over uptake in blood; settings: other tissue, 0.5 h; in short: as §2
Rattus norvegicus [22] = species on record: Rattus norvegicus; experiment: Ratio of distribution of the [131I]-labeled compound at 30 min in rat liver over uptake in blood; settings: other tissue, 0.5 h; in short: as §2
Rattus norvegicus [23] = species on record: Rattus norvegicus; experiment: Ratio of distribution of the [131I]-labeled compound at 30 min in rat lung over uptake in blood; settings: other tissue, 0.5 h; in short: as §2
Rattus norvegicus [24] = species on record: Rattus norvegicus; experiment: Ratio of distribution of the [131I]-labeled compound at 5 min in rat brain over uptake in blood; in short: as §2
Rattus norvegicus [25] = species on record: Rattus norvegicus; experiment: Ratio of distribution of the [131I]-labeled compound at 5 min in rat heart over uptake in blood; settings: other tissue; in short: as §2
Rattus norvegicus [26] = species on record: Rattus norvegicus; experiment: Ratio of distribution of the [131I]-labeled compound at 5 min in rat kidney over uptake in blood; settings: other tissue; in short: as §2
Rattus norvegicus [27] = species on record: Rattus norvegicus; experiment: Ratio of distribution of the [131I]-labeled compound at 5 min in rat liver over uptake in blood; settings: other tissue; in short: as §2
Rattus norvegicus [28] = species on record: Rattus norvegicus; experiment: Ratio of distribution of the [131I]-labeled compound at 5 min in rat lung over uptake in blood; settings: other tissue; in short: as §2
Rattus norvegicus [29] = species on record: Rattus norvegicus; experiment: The distribution of the 131 I-labeled compound at 5 min was evaluated in rat blood as Percent of injected dose per gram in the organ; settings: in vivo; in short: as §1
Rattus norvegicus [30] = species on record: Rattus norvegicus; experiment: The distribution of the 131 I-labeled compound at 30 min was evaluated in rat brain as Percent of injected dose in the total organ; settings: in vivo, 0.5 h; in short: as §1

Compound | Dose (Rattus norvegicus [1]) [%] | Dose (Rattus norvegicus [2]) [%] | Dose (Rattus norvegicus [3]) [%] | Dose (Rattus norvegicus [4]) [%] | Dose (Rattus norvegicus [5]) [%] | Dose (Rattus norvegicus [6]) [%] | Dose (Rattus norvegicus [7]) [%] | Dose (Rattus norvegicus [8]) [%] | Dose (Rattus norvegicus [9]) [%] | Dose (Rattus norvegicus [10]) [%] | Dose (Rattus norvegicus [11]) [%] | Dose (Rattus norvegicus [12]) [%] | Dose (Rattus norvegicus [13]) [%] | Dose (Rattus norvegicus [14]) [%] | Dose (Rattus norvegicus [15]) [%] | Dose (Rattus norvegicus [16]) [%] | Dose (Rattus norvegicus [17]) [%] | Dose (Rattus norvegicus [18]) [%] | Ratio (Rattus norvegicus [19]) | Ratio (Rattus norvegicus [20]) | other results
COc1cc(CC(C)NCC2CC2)c(OC)cc1I (stereo not given) | 0.19 | 0.23 | 0.3 | 1.7 | 0.77 | 8.9 | 0.97 | 2.4 | 0.62 | 0.33 | 0.71 | 0.91 | 2 | 1.1 | 3.9 | 0.55 | 7.8 | 0.09 | 2.1 | 3.3 | Ratio (Rattus norvegicus [21]): 8.6; Ratio (Rattus norvegicus [22]): 11; Ratio (Rattus norvegicus [23]): 26; Ratio (Rattus norvegicus [24]): 2.8; Ratio (Rattus norvegicus [25]): 7.6; Ratio (Rattus norvegicus [26]): 9.2; Ratio (Rattus norvegicus [27]): 4.5; Ratio (Rattus norvegicus [28]): 65; Dose (Rattus norvegicus [29]): 0.12%; Dose (Rattus norvegicus [30]): 0.35%
COc1cc(CC(C)N(C)C)c(OC)cc1I (stereo not given) | 0.55 | 0.28 | 0.26 | 2.4 | 0.9 | 12 | 0.89 | 1.7 | 3.4 | 1.8 | 1.1 | 0.8 | 6.8 | 2.4 | 16 | 1.1 | 3.1 | 0.11 | 5 | 2.4 | Ratio (Rattus norvegicus [21]): 8.4; Ratio (Rattus norvegicus [22]): 8.1; Ratio (Rattus norvegicus [23]): 15; Ratio (Rattus norvegicus [24]): 9; Ratio (Rattus norvegicus [25]): 4; Ratio (Rattus norvegicus [26]): 5.5; Ratio (Rattus norvegicus [27]): 5.5; Ratio (Rattus norvegicus [28]): 16; Dose (Rattus norvegicus [29]): 0.2%; Dose (Rattus norvegicus [30]): 1.1%
